Experimental data of several laboratories.
Compare with care: the assays were run in different laboratories.
RET V804M: Proto-oncogene tyrosine-protein kinase receptor Ret (RET, Homo sapiens, UniProt P07949, V804M)
RET: Proto-oncogene tyrosine-protein kinase receptor Ret (RET, Homo sapiens, UniProt P07949)
RET V804L: Proto-oncogene tyrosine-protein kinase receptor Ret (RET, Homo sapiens, UniProt P07949, V804L)
RET M918T: Proto-oncogene tyrosine-protein kinase receptor Ret (RET, Homo sapiens, UniProt P07949, M918T)

For `COCCOc1nc(-c2ccc(Cl)nc2)nc2c1CN(C(=O)c1ncn3ccccc13)CC2`, the remaining binding was 89% (RET V804M; cell-free assay; competition with immobilised ligand; 0.1 µM).
`C[C@@H]1CCN(c2nccc(-c3cnn4ncccc34)n2)C1` gave a remaining binding of 88% (RET V804M; binding; 1 µM).
The remaining activity of `Cc1cc(NC(=O)Nc2c(NC3CCCC3)c3ccccc3oc2=O)ccc1Br` is reported as 67.7% (RET; enzyme activity; inhibitor; radiometric; 10 µM).
The remaining binding of `Cc1cnn2ncc(-c3ccnc(N(C)C)n3)c2c1` is reported as 100% (RET V804M; binding; 1 µM).
`COc1cccc(CNC(=O)c2nc3scc(COCc4ccc(C(=O)O)cc4)c3c(=O)[nH]2)c1` has a remaining binding of 95.3% (RET V804M; cell-free assay; competition with immobilised ligand; 1 µM).
For `CN(C)c1ncc(F)c(-c2cnn3ncccc23)n1`, the remaining binding was 91% (RET V804L; binding; 1 µM).
The remaining activity of `CC(=O)OCc1cnc(C)c2oc(=Nc3ccc(F)cc3)c(C(=O)Nc3ccc4c(c3)OCO4)cc12` is reported as 121% (RET; enzyme activity; inhibitor; radiometric; 0.1 µM).
The remaining binding of `CS(=O)(=O)N1CCCC(NC(=O)[C@H](CCC2CCCCC2)NC(=O)c2ccc(CNC(=O)c3cnc4ccccn34)cc2)C1` (some centres unmarked) is reported as 93% (RET M918T; cell-free assay; competition with immobilised ligand; 0.1 µM).
With `Cc1cc(NC(=O)Nc2ccc(F)cc2)cc2sc(NC(=O)c3ccccc3)nc12` the remaining activity was 146% (RET; enzyme activity; inhibitor; radiometric; 0.1 µM).
`CO[C@]1(C(=O)N[C@@H](C)c2ccc(-n3cc(F)cn3)nc2)CC[C@H](c2nc(C)cc(Nc3cc(C)[nH]n3)n2)CC1` has a ΔTm of 8.7 °C (RET V804M; thermal stability; DSF; 10 µM).
`CCCOc1ccc(OC)c(F)c1C(=O)c1ccc(C(=O)N[C@@H]2CNC[C@H]2NC(=O)c2ccc3[nH]ncc3c2)cc1` has a remaining activity of 8% (RET V804L; enzyme activity; inhibitor; 10 µM).
With `COc1ccc(CN2C3CC2CN(c2ccc(-c4cc(OCC(C)(C)O)cn5ncc(C#N)c45)cn2)C3)cn1` the ΔTm was 8.7 °C (Proto-oncogene tyrosine-protein kinase receptor Ret (RET, Homo sapiens, UniProt P07949, L760A); thermal stability; DSF; 10 µM).
`Cc1cc(NC(=O)c2cccc3cc(-c4cccc5[nH]nc(N)c45)ccc23)ccc1F` gave an activity vs control of 37% (RET; enzyme activity; inhibitor; 0.1 µM).
For `CC/C(=N\NC(=O)NCc1cccc(O)c1)c1ccc(O)c(C)c1O`, the inhibition was 1.1% (RET M918T; enzyme activity; inhibitor; 0.1 µM).
With `C=CC(=O)Nc1cc(Nc2nccc(Nc3cc(Cl)c(F)cc3C(C)(C)O)n2)c(OC)cc1N1CC[C@@H](N(C)C)C1` the inhibition was -6% (RET V804M; enzyme activity; inhibitor; 1 µM).
The remaining signal of `O=C1NC(=O)c2cc(Nc3ccc(F)cc3)c(Nc3ccc(F)cc3)cc21` is reported as 104% (RET; cell-free assay; 0.5 µM).
`O=c1nc(-c2ccccn2)sc2ccccc12` gave a remaining binding of 100% (RET V804M; binding; competition with immobilised ligand; 1 µM).
The remaining activity of `O=C(COc1ccc(Cl)cc1C(=O)Nc1ccccc1)Nc1cc(Cl)ccc1-n1cncn1` is reported as 107% (RET; enzyme activity; inhibitor; radiometric; 0.1 µM).
`Cc1ccc(NC(=O)c2ccc(C)c(C(F)(F)F)c2)cc1C#Cc1nn(C2CCC(O)CC2)c2ncnc(N)c12` (centres unmarked) gave a remaining signal of 2% (RET; cell-free assay; 10 µM).
`O=C(NS(=O)(=O)c1ccc(NCC2CCOCC2)c([N+](=O)[O-])c1)c1ccc(N2CCN(Cc3ccc(C(F)(F)F)cc3-c3ccc(Cl)cc3)CC2)cc1Oc1cnc2[nH]ccc2c1` gave a remaining binding of 100% (RET V804M; cell-free assay; competition with immobilised ligand; 1 µM).
For `Cc1ccc(-c2nn3c(=O)cc(CNC(=O)Nc4ccc(C)c(Cl)c4)nc3s2)cc1`, the remaining activity was 116% (RET; enzyme activity; inhibitor; radiometric; 0.1 µM).
With `CN(C)c1nccc(-c2cnn3ncccc23)n1` the remaining binding was 97% (RET M918T; binding; 1 µM).
`Nc1ncnc2occ(-c3ccc(NC(=O)Nc4cc(C(F)(F)F)ccc4F)cc3)c12` gave a remaining signal of 0% (RET V804M; cell-free assay; 20 µM).
With `c1cnn2ncc(-c3ccnc(N4CCC45COC5)n3)c2c1` the remaining binding was 97% (RET M918T; binding; 1 µM).
`Cc1cc(C)c(-n2ccn3nc(-c4cccnc4)cc23)cc1NC(=O)c1cc(C#N)cc(S(F)(F)(F)(F)F)c1` gave a remaining binding of 93.6% (RET V804L; cell-free assay; competition with immobilised ligand; 0.1 µM).
`COc1cc(NC(=O)Nc2ccc(Br)cc2)cc2sc(NC(=O)c3ccccc3)nc12` gave a remaining activity of 120% (RET; enzyme activity; inhibitor; radiometric; 0.1 µM).
For `COc1cc2c(N3CCN(C(=O)Nc4ccc(OC(C)C)cc4)CC3)ncnc2cc1OCCCN1CCCCC1`, the remaining signal was 91.5% (RET; cell-free assay; 0.5 µM).
`COc1cc(NC(=O)Nc2cccc(Br)c2)cc2sc(NC(=O)c3ccccc3)nc12` gave a remaining activity of 127% (RET; enzyme activity; inhibitor; radiometric; 10 µM).
`CC(=O)Nc1c(C(C)=O)c(=O)n(C)c2nc(-c3ccc(Cl)cc3Cl)c(-c3ccc(Cl)cc3)cc12` gave a remaining binding of 100% (RET; cell-free assay; competition with immobilised ligand; 1 µM).
For `COc1cc2ncnc(Nc3ccc(Oc4ccccc4)c(C)c3C)c2cc1OC`, the inhibition was 17% (RET; enzyme activity; inhibitor; 1 µM).
`C#Cc1cccc(Nc2ncnc3cc(OCCOC)c(OCCOC)cc23)c1` gave a remaining signal of 48.6% (RET; cell-free assay; 0.5 µM).
`COc1cc(-c2cc(-c3ccc(N4CCNCC4)cc3)cnc2N)cc(OC)c1OC` has an inhibition of 13% (Proto-oncogene tyrosine-protein kinase receptor Ret (RET, Homo sapiens, UniProt P07949, Y791F); enzyme activity; inhibitor; 1 µM).
The remaining activity of `Cc1ccc(C(=O)Nc2ccc(CN3CCN(C)CC3)c(C(F)(F)F)c2)cc1C#Cc1cnc2cccnn12` is reported as 17% (RET V804L; enzyme activity; 23.5 nM).
`CN(c1nccc(-c2cnn3ncccc23)n1)C1CC1` has a remaining binding of 100% (RET V804M; binding; 1 µM).
For `CC(=O)c1cccc(NC(=O)Cc2csc(NC(=O)Nc3cccc(Cl)c3)n2)c1`, the remaining activity was 92.6% (RET; enzyme activity; inhibitor; radiometric; 10 µM).
`N[C@H]1CCN(c2nccc(-c3cnn4ncccc34)n2)C1` gave a remaining binding of 51% (RET; binding; 1 µM).
`O=C(NCc1ncc(C(F)(F)F)cc1Cl)c1ccc2c(c1)C1(CCS(=O)(=O)CC1)[C@@H](C1CC1)N2S(=O)(=O)c1ccc(F)cc1` has a remaining binding of 100% (RET V804M; cell-free assay; competition with immobilised ligand; 1 µM).
For `COc1cc2ncnc(Nc3ccc(Oc4ccccc4)cc3C)c2cc1OC`, the inhibition was 34% (RET; enzyme activity; inhibitor; 1 µM).
